Laboratory results as given in ChEMBL document CHEMBL1777788, “Synthesis and in vitro antimicrobial activities of new (cyano-NNO-azoxy)pyrazole derivatives” (2011).
Values after ≈ are worked out from the molar mass of the structure shown.

Tests used:
Candida parapsilosis [1] = assay: Antimicrobial activity against Candida parapsilosis isolate 19 after 48 hrs by microdilution broth method; format: functional; conditions: Lodderomyces parapsilosis, isolate 19, 48 h
Summary of the method: (§1)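 Yeasts were grown overnight on Sabouraud dextrose agar at 35°C, suspended in water, and adjusted at 530 nm to McFarland 0.5 (approximately 1-5 x 10^6 CFU/ml). They were then diluted 1:100 and 1:20 in RPMI 1640 with 0.165 M MOPS and 2% glucose. Compound in DMSO was tested at ten concentrations, 0.25–256 mg/L, with incubation at 35°C. At 48 h, MIC was read spectrophotometrically as 50% turbidity reduction versus growth control.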

Candida parapsilosis [2] = assay: Antimicrobial activity against Candida parapsilosis ATCC 22019 after 48 hrs by microdilution broth method; format: functional; conditions: Lodderomyces parapsilosis, ATCC 22019, 48 h; summary of the method: as §1
Pichia kudriavzevii [3] = assay: Antimicrobial activity against Candida krusei isolate 31 after 48 hrs by microdilution broth method; format: functional; conditions: isolate 31, 48 h; summary of the method: as §1
Candida tropicalis [4] = assay: Antimicrobial activity against Candida tropicalis isolate 22 after 48 hrs by microdilution broth method; format: functional; conditions: isolate 22, 48 h; summary of the method: as §1
Candida parapsilosis [5] = assay: Antimicrobial activity against Candida parapsilosis isolate 44 after 48 hrs by microdilution broth method; format: functional; conditions: Lodderomyces parapsilosis, isolate 44, 48 h; summary of the method: as §1
Candida albicans [6] = assay: Antimicrobial activity against Candida albicans isolate 31 after 48 hrs by microdilution broth method; format: functional; conditions: isolate 31, 48 h; summary of the method: as §1
Pichia kudriavzevii [7] = assay: Antimicrobial activity against Candida krusei isolate 43 after 48 hrs by microdilution broth method; format: functional
[8] = system: Cryptococcus deneoformans; assay: Antimicrobial activity against Cryptococcus neoformans var. neoformans isolate 30 after 48 hrs by microdilution broth method; format: functional; conditions: isolate 30, 48 h; summary of the method: as §1
Pichia kudriavzevii [9] = assay: Antimicrobial activity against Candida krusei ATCC 6258 after 48 hrs by microdilution broth method; format: functional; conditions: ATCC 6258, 48 h
[10] = system: Cryptococcus deneoformans; assay: Antimicrobial activity against Cryptococcus neoformans var. neoformans isolate 27 after 48 hrs by microdilution broth method; format: functional; conditions: isolate 27, 48 h; summary of the method: as §1
Candida albicans [11] = assay: Antimicrobial activity against Candida albicans isolate 41 after 48 hrs by microdilution broth method; format: functional; conditions: isolate 41, 48 h; summary of the method: as §1
Nakaseomyces glabratus [12] = assay: Antimicrobial activity against Candida glabrata isolate 46 after 48 hrs by microdilution broth method; format: functional; summary of the method: as §1
Nakaseomyces glabratus [13] = assay: Antimicrobial activity against Candida glabrata isolate 49 after 48 hrs by microdilution broth method; format: functional; summary of the method: as §1
Candida parapsilosis [14] = assay: Antimicrobial activity against Candida parapsilosis isolate 26 after 48 hrs by microdilution broth method; format: functional; conditions: Lodderomyces parapsilosis, isolate 26, 48 h; summary of the method: as §1
Candida tropicalis [15] = assay: Antimicrobial activity against Candida tropicalis isolate 33 after 48 hrs by microdilution broth method; format: functional; conditions: isolate 33, 48 h; summary of the method: as §1
Nakaseomyces glabratus [16] = assay: Antimicrobial activity against Candida glabrata isolate 30 after 48 hrs by microdilution broth method; format: functional; summary of the method: as §1
[17] = system: Cryptococcus deneoformans; assay: Antimicrobial activity against Cryptococcus neoformans var. neoformans isolate 25 after 48 hrs by microdilution broth method; format: functional; conditions: isolate 25, 48 h; summary of the method: as §1
Candida albicans [18] = assay: Antimicrobial activity against Candida albicans isolate 48 after 48 hrs by microdilution broth method; format: functional; conditions: isolate 48, 48 h; summary of the method: as §1
Pichia kudriavzevii [19] = assay: Antimicrobial activity against Candida krusei isolate 48 after 48 hrs by microdilution broth method; format: functional
Candida tropicalis [20] = assay: Antimicrobial activity against Candida tropicalis isolate 11 after 48 hrs by microdilution broth method; format: functional; conditions: isolate 11, 48 h; summary of the method: as §1
Staphylococcus aureus [21] = assay: Antimicrobial activity against methicillin-resistant Staphylococcus aureus isolate after 24 hrs by microdilution broth method
Pseudomonas aeruginosa [22] = assay: Antimicrobial activity against Pseudomonas aeruginosa isolate 2 after 24 hrs by microdilution broth method; conditions: isolate 2, 24 h
[23] = system: Cryptococcus deneoformans; assay: Antimicrobial activity against Cryptococcus neoformans var. neoformans isolate 14 after 48 hrs by microdilution broth method; format: functional; conditions: isolate 14, 48 h; summary of the method: as §1
Staphylococcus aureus [24] = assay: Antimicrobial activity against methicillin-susceptible Staphylococcus aureus isolate after 24 hrs by microdilution broth method
Nakaseomyces glabratus [25] = assay: Antimicrobial activity against Candida glabrata isolate 32 after 48 hrs by microdilution broth method; format: functional; conditions: isolate 32, 48 h; summary of the method: as §1
Candida albicans [26] = assay: Antimicrobial activity against Candida albicans isolate 47 after 48 hrs by microdilution broth method; format: functional; conditions: isolate 47, 48 h; summary of the method: as §1
Pseudomonas aeruginosa [27] = assay: Antimicrobial activity against Pseudomonas aeruginosa isolate 1 after 24 hrs by microdilution broth method; conditions: isolate 1, 24 h
Escherichia coli = assay: Antimicrobial activity against Escherichia coli isolate after 24 hrs by microdilution broth method
Proteus mirabilis = assay: Antimicrobial activity against Proteus mirabilis isolate after 24 hrs by microdilution broth method

Compound | MIC (Candida parapsilosis [1]) [µg/mL] | MIC (Candida parapsilosis [2]) [µg/mL] | MIC (Pichia kudriavzevii [3]) [µg/mL] | MIC (Candida tropicalis [4]) [µg/mL] | MIC (Candida parapsilosis [5]) [µg/mL] | MIC (Candida albicans [6]) [µg/mL] | MIC (Pichia kudriavzevii [7]) [µg/mL] | MIC [8] [µg/mL] | MIC (Pichia kudriavzevii [9]) [µg/mL] | MIC [10] [µg/mL] | MIC (Candida albicans [11]) [µg/mL] | MIC (Nakaseomyces glabratus [12]) [µg/mL] | MIC (Nakaseomyces glabratus [13]) [µg/mL] | MIC (Candida parapsilosis [14]) [µg/mL] | MIC (Candida tropicalis [15]) [µg/mL] | MIC (Nakaseomyces glabratus [16]) [µg/mL] | MIC [17] [µg/mL] | MIC (Candida albicans [18]) [µg/mL] | MIC (Pichia kudriavzevii [19]) [µg/mL] | MIC (Candida tropicalis [20]) [µg/mL] | also measured
Cc1c(/[N+]([O-])=N/C#N)c(-c2ccccn2)nn1C | 128 (≈ 528 µM) | 128 (≈ 528 µM) | 16 (≈ 66 µM) | 128 (≈ 528 µM) | 128 (≈ 528 µM) | 64 (≈ 264 µM) | 16 (≈ 66 µM) | 8 (≈ 33 µM) | 16 (≈ 66 µM) | 16 (≈ 66 µM) | 16 (≈ 66 µM) | 64 (≈ 264 µM) | 128 (≈ 528 µM) | 128 (≈ 528 µM) | 128 (≈ 528 µM) | 64 (≈ 264 µM) | 8 (≈ 33 µM) | 128 (≈ 528 µM) | 8 (≈ 33 µM) | 128 (≈ 528 µM) | MIC (Staphylococcus aureus [21]): 32 µg/mL (≈ 132 µM); MIC (Pseudomonas aeruginosa [22]): > 128 µg/mL; MIC [23]: 16 µg/mL (≈ 66 µM); MIC (Staphylococcus aureus [24]): 64 µg/mL (≈ 264 µM); MIC (Nakaseomyces glabratus [25]): 4 µg/mL (≈ 16.5 µM); MIC (Candida albicans [26]): 128 µg/mL (≈ 528 µM); MIC (Pseudomonas aeruginosa [27]): > 128 µg/mL; MIC (Escherichia coli): > 128 µg/mL; MIC (Proteus mirabilis): > 128 µg/mL
Cc1cc(-c2nn(C)c(C)c2/[N+]([O-])=N/C#N)nn1C | > 128 | > 128 | > 128 | > 128 | > 128 | 64 (≈ 247 µM) | > 128 | 16 (≈ 61.7 µM) | > 128 | 16 (≈ 61.7 µM) | > 128 | > 128 | > 128 | > 128 | > 128 | > 128 | 16 (≈ 61.7 µM) | > 128 | > 128 | > 128 | MIC (Staphylococcus aureus [21]): 32 µg/mL (≈ 123 µM); MIC (Pseudomonas aeruginosa [22]): > 128 µg/mL; MIC [23]: 16 µg/mL (≈ 61.7 µM); MIC (Staphylococcus aureus [24]): 32 µg/mL (≈ 123 µM); MIC (Nakaseomyces glabratus [25]): > 128 µg/mL; MIC (Candida albicans [26]): > 128 µg/mL; MIC (Pseudomonas aeruginosa [27]): > 128 µg/mL; MIC (Escherichia coli): > 128 µg/mL; MIC (Proteus mirabilis): > 128 µg/mL
Cc1cc(-c2nn(C)c(C)c2/[N+]([O-])=N/C#N)on1 | 128 (≈ 520 µM) | 128 (≈ 520 µM) | 64 (≈ 260 µM) | > 128 | 128 (≈ 520 µM) | 128 (≈ 520 µM) | 32 (≈ 130 µM) | 2 (≈ 8.12 µM) | 32 (≈ 130 µM) | 2 (≈ 8.12 µM) | 64 (≈ 260 µM) | 128 (≈ 520 µM) | 128 (≈ 520 µM) | 128 (≈ 520 µM) | 128 (≈ 520 µM) | 128 (≈ 520 µM) | 2 (≈ 8.12 µM) | 128 (≈ 520 µM) | 64 (≈ 260 µM) | 128 (≈ 520 µM) | MIC (Staphylococcus aureus [21]): 2 µg/mL (≈ 8.12 µM); MIC (Pseudomonas aeruginosa [22]): > 128 µg/mL; MIC [23]: 2 µg/mL (≈ 8.12 µM); MIC (Staphylococcus aureus [24]): 4 µg/mL (≈ 16.2 µM); MIC (Nakaseomyces glabratus [25]): 32 µg/mL (≈ 130 µM); MIC (Candida albicans [26]): 128 µg/mL (≈ 520 µM); MIC (Pseudomonas aeruginosa [27]): > 128 µg/mL; MIC (Escherichia coli): > 128 µg/mL; MIC (Proteus mirabilis): > 128 µg/mL
Cc1cc(-c2nn(C)c(C)c2/[N+]([O-])=N/C#N)no1 | 128 (≈ 520 µM) | 128 (≈ 520 µM) | 128 (≈ 520 µM) | > 128 | 128 (≈ 520 µM) | 128 (≈ 520 µM) | 64 (≈ 260 µM) | 8 (≈ 32.5 µM) | 64 (≈ 260 µM) | 4 (≈ 16.2 µM) | 128 (≈ 520 µM) | 128 (≈ 520 µM) | 128 (≈ 520 µM) | 128 (≈ 520 µM) | > 128 | 128 (≈ 520 µM) | 8 (≈ 32.5 µM) | > 128 | 128 (≈ 520 µM) | > 128 | MIC (Staphylococcus aureus [21]): 8 µg/mL (≈ 32.5 µM); MIC (Pseudomonas aeruginosa [22]): > 128 µg/mL; MIC [23]: 4 µg/mL (≈ 16.2 µM); MIC (Staphylococcus aureus [24]): 16 µg/mL (≈ 65 µM); MIC (Nakaseomyces glabratus [25]): 64 µg/mL (≈ 260 µM); MIC (Candida albicans [26]): > 128 µg/mL; MIC (Pseudomonas aeruginosa [27]): > 128 µg/mL; MIC (Escherichia coli): > 128 µg/mL; MIC (Proteus mirabilis): > 128 µg/mL
Cc1c(/[N+]([O-])=N/C#N)c(-c2cccs2)nn1C | 16 (≈ 64.7 µM) | 16 (≈ 64.7 µM) | 0.5 (≈ 2.02 µM) | 16 (≈ 64.7 µM) | 8 (≈ 32.4 µM) | 1 (≈ 4.04 µM) | 1 (≈ 4.04 µM) | 2 (≈ 8.09 µM) | 0.5 (≈ 2.02 µM) | 2 (≈ 8.09 µM) | 0.5 (≈ 2.02 µM) | 0.25 (≈ 1.01 µM) | 0.25 (≈ 1.01 µM) | 8 (≈ 32.4 µM) | 8 (≈ 32.4 µM) | 0.25 (≈ 1.01 µM) | 2 (≈ 8.09 µM) | 1 (≈ 4.04 µM) | 0.5 (≈ 2.02 µM) | 8 (≈ 32.4 µM) | MIC (Staphylococcus aureus [21]): 4 µg/mL (≈ 16.2 µM); MIC (Pseudomonas aeruginosa [22]): > 128 µg/mL; MIC [23]: 2 µg/mL (≈ 8.09 µM); MIC (Staphylococcus aureus [24]): 8 µg/mL (≈ 32.4 µM); MIC (Nakaseomyces glabratus [25]): 0.25 µg/mL (≈ 1.01 µM); MIC (Candida albicans [26]): 1 µg/mL (≈ 4.04 µM); MIC (Pseudomonas aeruginosa [27]): > 128 µg/mL; MIC (Escherichia coli): > 128 µg/mL; MIC (Proteus mirabilis): > 128 µg/mL
